PG9 Ab binder – small molecules binding HIV-1 gp120 antibody PG9 | inhibition, % at 6.7 µM | TR-FRET gp120-PG9 antibody binding | 0.43% of 360,000 active; in the data active = inhibition above about 8.5%
NR2E3 ag-1 – human photoreceptor-specific nuclear receptor agonism; inhibition of corepressor binding, % at 3.98 µM; 0.35% of 360,000 active; CHO-S Gal4-NCOR/VP16-NR2E3 two-hybrid, luciferase; Q9Y5X4; AID 602229;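 active = inhibition above the mean of all tested compounds plus 3 SD, cut at about 70% in these data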;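 also: 0% = DMSO with NR2E3 transfected cells and 100% = cells lacking NR2E3 construct; higher means lower luciferase signal from less NR2E3 corepressor binding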
Rev-erbA mod – Rev-erb alpha (human) modulation; Rev-erbα–FITC-DNA binding, fluorescence polarization, 90 min; activity, % at 10 µM; AID 1259318; P20393; 0.79% of 370,000 active;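 active = activity above about 14%, limit read from the data; passing the limit was not always enough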;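 also: 0% = DMSO wells with 35 nM protein and 100% = DMSO wells with 750 nM protein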
GalR3 antag – blocks the human galanin receptor 3; inhibition, % at 3 µM; HEK293 GalR3-CNG cAMP membrane potential fluorescence; galR3 body fused to GalR1 C-terminus; O60755; 0.44% of 360,000 active;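 active = inhibition above the screen-wide average plus 3 SD, cut at about 13% in these data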;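 also: forskolin and galanin both at EC90 stimulate the cells; cAMP rise reported by CNG channel membrane potential dye signal; 0% = forskolin plus galanin with DMSO and 100% = forskolin alone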
Target sequence (O60755 1-299 limits assumed): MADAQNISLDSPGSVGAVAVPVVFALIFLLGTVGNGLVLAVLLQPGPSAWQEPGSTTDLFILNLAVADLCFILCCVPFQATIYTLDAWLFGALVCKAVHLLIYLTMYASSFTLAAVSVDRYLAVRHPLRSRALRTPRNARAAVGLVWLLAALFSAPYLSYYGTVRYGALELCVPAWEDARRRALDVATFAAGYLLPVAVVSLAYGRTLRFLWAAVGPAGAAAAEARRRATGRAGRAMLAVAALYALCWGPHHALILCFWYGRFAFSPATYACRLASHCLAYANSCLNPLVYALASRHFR
NR2E3 ag-2 – NR2E3 (human) agonism; Q9Y5X4; GST-NR2E3/biotin-RetCOR TR-FRET, 1536-well; inhibition of corepressor binding, % at 4.78 µM; 0.12% of 320,000 active;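 active = percent inhibition above the cutoff of mean plus 3 SD of all tested compounds, set per screening campaign, cut at about 20% in these data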;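 also: 0% = DMSO wells and 100% = biotin wells as full block of FRET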
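Format: 1536-well format; test system: GST-NR2E3 and biotin-RetCOR proteins; read-out basis: percent inhibition of TR-FRET ratio; timing: 5 h incubation at 4 °C; detection: time-resolved FRET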
Rev-erbA confirm – Rev-erb alpha (human) modulation, hit confirmation; shares compounds with Rev-erbA mod; Rev-erb alpha FITC-DNA binding, fluorescence polarization, 90 min; activation, % at 25 µM; 61% of 3,000 active;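 active = activation at or above a set limit, or at least 3 SD above the negative control mean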;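 also: 0% = 35 nM protein with DMSO and 100% = 750 nM protein high control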
RORg DNA counter – RORgamma DNA-binding activity, dose-response counter-screen | shares compounds with Rev-erbA mod | purified RORgamma protein-FITC-DNA binding, fluorescence polarization | IC50, µM | 8% of 910 active;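 active = Compounds whose fitted half-maximal concentration for disrupting protein-DNA binding is below 10 micromolar; the record names Rev-erb in its text, so the target is in doubt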
* hit, by the source's call. An excerpt weighted towards active compounds, which were near 1.8% of everything screened.

Cc1c(Cl)ccc2c(C(N)=O)cc(-c3ccccn3)nc12 was read as PG9 Ab binder 1.6, NR2E3 ag-1 2.1, Rev-erbA mod 41.1*, GalR3 antag -3.3, NR2E3 ag-2 -7.3, Rev-erbA confirm 35.2* and RORg DNA counter >40.
`COc1ccc2nc(-c3ccccc3)cc(C(=O)OCC(=O)NC3CC3)c2c1` gave PG9 Ab binder 0.3, NR2E3 ag-1 8.4, Rev-erbA mod 18.2*, GalR3 antag 0.4 and Rev-erbA confirm 2.4.
CCC(CO)Nc1cccc2c1S(=O)(=O)N(Cc1cn(Cc3ccc(C(F)(F)F)cc3)nn1)Cc1ccccc1O2 (stereo unspecified) was read as Rev-erbA mod -4.4.
For CN1C(=O)c2cc(NC(=O)Nc3ccccc3F)ccc2OC[C@H]2O[C@@H](CC(=O)NCc3ccc(-c4ccccc4)cc3)CC[C@@H]21 the results were Rev-erbA mod 106.5*, Rev-erbA confirm 69.5* and RORg DNA counter >40.
Screening O=S1(=O)c2ccc(Br)cc2OC[C@H](Cc2ccccc2)N1Cc1cn(Cc2ccc(Br)cc2)nn1 returned Rev-erbA mod -1.0.
COc1cc(/C=N/NC(N)=S)ccc1OCC(=O)Nc1ccc(C)c(C)c1 was read as PG9 Ab binder 0.6, NR2E3 ag-1 -25.7, Rev-erbA mod -8.9, GalR3 antag 5.4 and NR2E3 ag-2 -5.4.
`COc1cc2c(cc1OC)CN1CCc3cc(OC)c(OC)cc3C1C2` (stereo unspecified) gave PG9 Ab binder -2.0, NR2E3 ag-1 -14.7, Rev-erbA mod 5.2 and GalR3 antag -3.9.
Cc1ccc(-c2cc(C(=O)NN=Cc3ccc(N(C)C)cc3)[nH]n2)cc1C was read as Rev-erbA mod -26.4.
`O=C(CSc1nnc2scc(-c3ccccc3)n12)Nc1nsc(-c2ccc(Cl)cc2)n1` gave PG9 Ab binder 0.4, NR2E3 ag-1 2.5, Rev-erbA mod 30.8*, GalR3 antag -1.6, NR2E3 ag-2 4.8 and Rev-erbA confirm 17.0.
COc1ccc(NC(=O)CSc2ccccn2)cc1OC was read as PG9 Ab binder -1.5, NR2E3 ag-1 -0.3, Rev-erbA mod 10.2, GalR3 antag 0.2 and NR2E3 ag-2 1.6.
`O=c1cc(CSc2ccc(Cl)cc2)nc(-c2ccccc2)[nH]1` gave PG9 Ab binder -1.7, NR2E3 ag-1 -3.4, Rev-erbA mod -2.2, GalR3 antag -4.3 and NR2E3 ag-2 -2.8.
For Cc1ccc(Cn2cc(COC(=O)N3CCOCC3)nn2)cc1 the results were Rev-erbA mod -0.8.
`COc1ccc(-c2cc(=O)oc3c(C)c(OCC(=O)Nc4cccnc4)ccc23)cc1` gave PG9 Ab binder -1.4, NR2E3 ag-1 -15.3, Rev-erbA mod 27.6*, GalR3 antag -6.2, NR2E3 ag-2 1.8 and Rev-erbA confirm 1.7.
`CC(C)C[C@H](NC1(C(=O)NCCc2c[nH]c3ccccc23)CCC1)C(=O)NCCCc1ccccc1` gave Rev-erbA mod -4.4.
`Cc1ccc2cc(C#N)c(SCC(=O)N3CCCc4ccccc43)nc2c1` gave PG9 Ab binder -2.1, NR2E3 ag-1 -5.1, Rev-erbA mod 59.6*, GalR3 antag -2.8, NR2E3 ag-2 1.5, Rev-erbA confirm 44.3* and RORg DNA counter >40.
Screening COc1ccc(C(=O)C2(C(=O)Nc3cc(C)cc(C)c3)CC(c3ccccn3)=NO2)cc1 (stereo unspecified) returned Rev-erbA mod 8.2.
Screening C[C@H](O)[C@@H]1CN2CCc3c([nH]c4c(-c5ccccc5)cccc34)[C@@H]2C[C@@H]1N(C)CC1CCCCC1 returned Rev-erbA mod -2.4.
Screening Cc1nc(NC(=O)c2cncc(Br)c2)ccc1Br returned PG9 Ab binder -0.1, NR2E3 ag-1 -17.9, Rev-erbA mod 61.7*, GalR3 antag -1.9, NR2E3 ag-2 1.2, Rev-erbA confirm 54.9* and RORg DNA counter >40.

Source: PubChem (several laboratories)
